Data published in ChEMBL document CHEMBL4422614 (Eur J Med Chem, 2019).
The source made the active and inactive calls. The rule behind the calls is not given here.

Assays:
[1] = in vitro; settings: PAMPA
[2] = target: 3',5'-cyclic-AMP phosphodiesterase 4D (Homo sapiens, UniProt Q08499); assay: Inhibition of human PDE4D2 (86 to 413 residues) catalytic domain using [3H]-cAMP as substrate after 15 mins by liquid scintillation counting method
[3] = Antioxidant activity assessed as trolox equivalent of AAPH-induced radical scavenging activity at 10 to 20 uM preincubated for 10 mins followed by AAPH addition measured every minute for 120 mins by ORAC fluorescein assay; assay type: functional
In short: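 ORAC values are expressed as trolox equivalents, mean ± SD of three independent experiments.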

[4] = test system: Mus musculus; assay: Cognition enhancement activity in amyloid beta (25 to 35 residues) induced C57BL/6J mouse model of Alzheimer's disease assessed as swimming time in effective region at 30 mg/kg/day, ig administered for 26 consecutive days by Morris water maze test (4.3 +/- 1.3 sec); assay type: functional
In short: (§1)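 Mice were randomized into 7 groups. All except sham got an ICV injection of Aβ25-35 (3 nmol); sham got the same volume of saline ICV. Dosing was intragastric daily for 26 days, with 0.5% CMC-Na as vehicle for sham and model. Body weight, diarrhea and emesis-like behavior were monitored.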

[5] = Metal chelating activity assessed as inhibition of Cu(II)-induced amyloid beta (1 to 42 residues) aggregation at 25 uM after 24 hrs by TEM assay
In short: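 Samples were prepared as for the ThT assay. 10 µL aliquots were applied to carbon-coated copper grids for 2 min, then stained with 3% phosphotungstic acid for 2 min and imaged by transmission electron microscopy.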

[6] = test system: Mus musculus; assay: (§2) Neuroprotection in C57BL/6J mouse model of amyloid beta (25 to 35 residues) induced Alzheimer's disease assessed as reduction in ratio of apoptotic neuron in CA1 hippocampus region at 30 mg/kg/day, ig administered for 26 consecutive days by hematoxylin and eosin staining-based light microscopic analysis (reference value: 40.6 +/- 12.5%); assay type: ADME, organism-based; set-up: scale not given: the % may be the effect or the level left; settings: in vivo, po
In short: (§3)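 Hippocampal CA1, CA3 and DG neurons were stained with H&E after the Aβ25-35 ICV model and 26-day intragastric dosing. Denatured cell index = denatured cells/total cells, n = 5. Values are mean ± SD, two-way ANOVA versus model.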

[7] = test system: Mus musculus; assay: Cognition enhancement activity in amyloid beta (25 to 35 residues) induced C57BL/6J mouse model of Alzheimer's disease assessed as swimming path length in virtual platform at 30 mg/kg/day, ig administered for 26 consecutive days by Morris water maze test (10.2 +/- 3.2 cm); assay type: functional
In short: as §1

[8] = Drug metabolism in Sprague-Dawley rat liver microsomes assessed as metabolic rate up to 180 mins in presence of NADPH by UV-based LC-MS/MS analysis; assay type: ADME, Microsome; settings: 3 h
[9] = test system: Mus musculus; assay: Cognition enhancement activity in amyloid beta (25 to 35 residues) induced C57BL/6J mouse model of Alzheimer's disease assessed as swimming speed at 30 mg/kg/day, ig administered for 26 consecutive days by Morris water maze test (reference value: 15.6 +/- 2.4 cm/sec); assay type: functional
In short: as §1

[10] = test system: Mus musculus; assay: as §2, with “in” for “in C57BL/6J mouse model of”, “induced C57BL/6J mouse model of” for “induced”, “DG” for “CA1”, “55.8” for “40.6”, “7.2%)” for “12.5%)”; assay type: ADME, organism-based; set-up: scale not given: the % may be the effect or the level left; settings: in vivo, po
In short: as §3

[11] = in vitro; settings: Sprague-Dawley, rat
[12] = test system: Mus musculus; assay: Cognition enhancement activity in amyloid beta (25 to 35 residues) induced C57BL/6J mouse model of Alzheimer's disease assessed as decrease in escape latancy at 30 mg/kg/day, ig administered for 26 consecutive days by Morris water maze test; assay type: functional, organism-based
In short: as §1

[13] = test system: Mus musculus; assay: Cognition enhancement activity in amyloid beta (25 to 35 residues) induced C57BL/6J mouse model of Alzheimer's disease assessed as swimming speed at 4 mg/kg/day, ig administered for 26 consecutive days by Morris water maze test (reference value: 15.6 +/- 2.4 cm/sec); assay type: functional
In short: as §1

[14] = Metal chelating activity assessed as inhibition of Cu(II)-induced amyloid beta (1 to 42 residues) aggregation at 25 uM after 24 hrs by thioflavin-T fluorescence assay (reference value: 156%); set-up: scale not given: the % may be the effect or the level left
In short: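 Aβ1-42 was incubated with CuSO4 with or without compound, and thioflavin T fluorescence was read. Fluorescence is given as percent of Aβ alone, as mean ± SD of three independent experiments.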

[15] = test system: Mus musculus; assay: as §2, with “in” for “in C57BL/6J mouse model of”, “induced C57BL/6J mouse model of” for “induced”, “CA3” for “CA1”, “80.2” for “40.6”, “8.6%)” for “12.5%)”; assay type: ADME, organism-based; set-up: scale not given: the % may be the effect or the level left; settings: in vivo, po
In short: as §3

[16] = Hepatotoxicity in C57BL/6 mouse assessed as abnormal changes up to 2000 mg/kg, ig after 14 days by microscopic analysis; assay type: toxicity, organism-based; settings: in vivo, po, 336 h
In short: (§4)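 Mice given a single intragastric dose of test compound at various dosages, then observed for 14 days for death and abnormal behaviour. On day 14, animals were sacrificed and heart, liver, lungs and kidneys examined.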

[17] = Metal chelating activity assessed as inhibition of Cu(II)/ascorbate-induced ROS production by measuring […] level at 10 uM by fluorescence assay
In short: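 A Cu-ascorbate redox system in PBS (pH 7.4) at 37 °C, with Cu(II) 5 µM, ascorbate 150 µM and coumarin-3-carboxylic acid 50 µM as the hydroxyl radical trap. Compound was pre-incubated 10 min before ascorbate was added. Fluorescence of 7-hydroxy-CCA (ex 395, em 450 nm) was read every 30 s for 15 min.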

[18] = Acute Toxicity in C57BL/6 mouse lung assessed as abnormal changes up to 2000 mg/kg, ig after 14 days by microscopic analysis; assay type: organism-based; settings: in vivo, po, 336 h
In short: as §4

[19] = Nephrotoxicity in C57BL/6 mouse assessed as abnormal changes up to 2000 mg/kg, ig after 14 days by microscopic analysis; assay type: toxicity, organism-based; settings: in vivo, po, 336 h
In short: as §4

[20] = test system: Mus musculus; assay: Cognition enhancement activity in amyloid beta (25 to 35 residues) induced C57BL/6J mouse model of Alzheimer's disease assessed as increase in number of virtual platform crossing at 30 mg/kg/day, ig administered for 26 consecutive days by Morris water maze test; assay type: functional, organism-based
In short: as §1

[21] = Toxicity in amyloid beta (25 to 35 residues) induced C57BL/6J mouse model of Alzheimer's disease assessed as emesis at 30 mg/kg/day, ig administered for 26 consecutive days; assay type: organism-based; settings: in vivo, po
In short: as §1

[22] = Acute Toxicity in C57BL/6 mouse up to 2000 mg/kg, ig measured every 14 days; assay type: organism-based; settings: in vivo, po, 336 h
In short: as §4

[23] = Metal chelating activity of the compound assessed as formation of ferric-compound complex at 50 uM after 30 mins by UV-vis spectrophotometric analysis
In short: (§5)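 UV-vis absorption spectra of compound (50 µM) were recorded in HEPES buffer alone and with 50 µM CuSO4, ZnCl2, FeSO4 or FeCl3, and spectral changes were assessed.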

[24] = Acute Toxicity in C57BL/6 mouse assessed as mouse mortality up to 2000 mg/kg, ig measured over 14 days; assay type: organism-based; settings: in vivo, po, 336 h
In short: as §4

[25] = Nephrotoxicity in C57BL/6 mouse assessed as tissue damage up to 2000 mg/kg, ig after 14 days by microscopic analysis; assay type: toxicity, organism-based; settings: in vivo, po, 336 h
In short: as §4

[26] = Metal chelating activity of the compound assessed as formation of zinc-compound complex at 50 uM after 30 mins by UV-vis spectrophotometric analysis
In short: as §5

[27] = Metal chelating activity of the compound assessed as formation of ferrous-compound complex at 50 uM after 30 mins by UV-vis spectrophotometric analysis
In short: as §5

[28] = Acute Toxicity in C57BL/6 mouse lung assessed as tissue damage up to 2000 mg/kg, ig after 14 days by microscopic analysis; assay type: organism-based; settings: in vivo, po, 336 h
In short: as §4

[29] = Hepatotoxicity in C57BL/6 mouse assessed as tissue damage up to 2000 mg/kg, ig after 14 days by microscopic analysis; assay type: toxicity, organism-based; settings: in vivo, po, 336 h
In short: as §4

[30] = Toxicity in amyloid beta (25 to 35 residues) induced C57BL/6J mouse model of Alzheimer's disease assessed as loss of body weight at 30 mg/kg/day, ig administered for 26 consecutive days; assay type: organism-based; settings: in vivo, po
In short: as §1

[31] = Acute Toxicity in C57BL/6 mouse assessed as abnormal behavior up to 2000 mg/kg, ig measured over 14 days; assay type: organism-based; settings: in vivo, po, 336 h
In short: as §4

[32] = test system: SH-SY5Y; assay: Cytotoxicity against human SH-SY5Y cells assessed as effect on cell viability at 10 uM after 24 hrs by MTT assay; assay type: cell-based
In short: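 SH-SY5Y viability was measured by MTT after exposure to compounds at 10 µM. Results are percent of vehicle control from three independent experiments.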

[33] = Cardiotoxicity in C57BL/6 mouse assessed as abnormal changes up to 2000 mg/kg, ig after 14 days by microscopic analysis; assay type: toxicity, organism-based; settings: in vivo, po, 336 h
In short: as §4

[34] = Cardiotoxicity in C57BL/6 mouse assessed as tissue damage up to 2000 mg/kg, ig after 14 days by microscopic analysis; assay type: toxicity, organism-based; settings: in vivo, po, 336 h
In short: as §4

[35] = Toxicity in amyloid beta (25 to 35 residues) induced C57BL/6J mouse model of Alzheimer's disease assessed as diarrhea at 30 mg/kg/day, ig administered for 26 consecutive days; assay type: organism-based; settings: in vivo, po
In short: as §1

[36] = Metal chelating activity of the compound assessed as formation of cupric-compound complex at 50 uM after 30 mins by UV-vis spectrophotometric analysis
In short: as §5

[37] = Metal chelating activity assessed as inhibition of Cu2+-induced amyloid beta (1 to 42 residues) aggregation at 25 uM after 24 hrs by thioflavin-T fluorescence assay (reference value: 156%); set-up: scale not given: the % may be the effect or the level left
In short: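 Aβ1-42 was incubated with Cu(II) (CuSO4) with or without compound, and thioflavin T fluorescence was read. The Aβ-alone signal was set as 100%. Mean ± SD of three independent experiments.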

Sequence of 3',5'-cyclic-AMP phosphodiesterase 4D (Q08499 whole entry, the tested form may be a part): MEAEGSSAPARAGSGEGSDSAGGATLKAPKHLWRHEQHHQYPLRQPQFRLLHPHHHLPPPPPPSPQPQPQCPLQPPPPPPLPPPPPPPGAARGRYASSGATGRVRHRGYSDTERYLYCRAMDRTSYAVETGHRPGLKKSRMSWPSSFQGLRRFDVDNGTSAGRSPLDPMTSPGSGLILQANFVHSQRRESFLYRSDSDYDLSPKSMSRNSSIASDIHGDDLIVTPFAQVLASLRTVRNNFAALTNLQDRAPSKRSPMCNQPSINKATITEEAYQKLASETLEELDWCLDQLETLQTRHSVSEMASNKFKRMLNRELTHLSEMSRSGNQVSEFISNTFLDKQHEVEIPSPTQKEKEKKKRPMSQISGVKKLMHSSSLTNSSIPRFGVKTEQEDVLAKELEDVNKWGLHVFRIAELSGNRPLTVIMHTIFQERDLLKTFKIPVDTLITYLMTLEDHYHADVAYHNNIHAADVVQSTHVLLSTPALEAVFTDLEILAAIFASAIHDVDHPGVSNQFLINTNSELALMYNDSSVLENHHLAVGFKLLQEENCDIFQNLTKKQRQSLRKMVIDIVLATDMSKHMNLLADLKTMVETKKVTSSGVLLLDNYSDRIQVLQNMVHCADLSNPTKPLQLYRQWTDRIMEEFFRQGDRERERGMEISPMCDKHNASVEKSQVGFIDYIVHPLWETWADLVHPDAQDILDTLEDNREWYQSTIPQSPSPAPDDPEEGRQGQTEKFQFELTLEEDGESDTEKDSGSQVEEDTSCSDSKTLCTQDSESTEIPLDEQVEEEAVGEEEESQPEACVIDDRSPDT

COc1ccc(C(=O)Nc2cc(I)c(O)c3ncccc23)cc1OC1CCCC1.Cl
Papp at 10 h, 100 ug/ml [1]: 5.86 ×10⁻⁶ cm/s | IC50 [2]: 597 nM | Activity [3]: 1.01 equiv

Oc1c(I)cc(Cl)c2cccnc12 [CLIOQUINOL]
Time [4]: 5.8 s | Activity [5]: Active | Activity [6]: 24.2% | Papp at 10 h, 100 ug/ml [1]: 5.2 ×10⁻⁶ cm/s | Activity [7]: 18 cm | K [8]: 0.0194 min⁻¹ | Activity [9]: 16 cm/s | Activity [10]: 19.7% | half-life ([11]; liver microsomes): 35.8 min | Activity [12]: Active | Activity [13]: Active | Activity [14]: 66% | Activity [3]: 0.6 equiv | Activity [15]: 37.8%

Cl.O=C(Nc1cc(I)c(O)c2ncccc12)c1ccc(OC(F)F)c(OCC2CC2)c1
Papp at 10 h, 100 ug/ml [1]: 7.05 ×10⁻⁶ cm/s | IC50 [2]: 426 nM | Activity [3]: 0.69 equiv

COc1ccc(C(=O)Nc2ccc(O)c3ncccc23)cc1OC1CCCC1.Cl
Activity [16]: Non-Toxic | Time [4]: 6.1 s | Activity [17]: Active | Activity [18]: Non-Toxic | Activity [19]: Non-Toxic | Activity [20]: Active | Activity [5]: Active | Activity [21]: Non-Toxic | Activity [6]: 13.8% | Activity [22]: Non-Toxic | Activity [23]: Active | Papp at 10 h, 100 ug/ml [1]: 5.9 ×10⁻⁶ cm/s | Activity [24]: Non-Toxic | Activity [25]: Non-Toxic | Activity [26]: Active | Activity [7]: 18 cm | Activity [27]: Active | Activity [28]: Non-Toxic | Activity [29]: Non-Toxic | K [8]: 0.0134 min⁻¹ | Activity [30]: Non-Toxic | Activity [31]: Non-Toxic | Activity [10]: 26.8% | Activity [32]: Non-Toxic | half-life ([11]; liver microsomes): 51.7 min | Activity [33]: Non-Toxic | Activity [34]: Non-Toxic | Activity [35]: Non-Toxic | IC50 [2]: 492 nM | Activity [12]: Active | Activity [13]: 15.3 cm/s | Activity [14]: 46% | Activity [3]: 0.63 equiv | Activity [36]: Active | Activity [15]: 37.1% | Activity [37]: 51%

COc1cc2c(cc1OC)C(=O)C(CC1CCN(Cc3ccccc3)CC1)C2 (configuration not stated) [DONEPEZIL]
K [8]: 0.00917 min⁻¹ | half-life ([11]; microsomes): 75.6 min

O=C(Nc1ccc2cccc(O)c2n1)c1ccc(OC(F)F)c(OCC2CC2)c1
Papp at 10 h, 100 ug/ml [1]: 15.8 ×10⁻⁶ cm/s | IC50 [2]: 4060 nM | Activity [3]: 0.34 equiv

Cl.O=C(Nc1cc(Cl)c(O)c2ncccc12)c1ccc(OC(F)F)c(OCC2CC2)c1
Activity [32]: Toxic | IC50 [2]: 3830 nM | Activity [3]: 0.74 equiv | Activity [37]: 82%

COc1ccc(NC(=O)c2ccc3c(Cl)cc(Cl)c(O)c3n2)cc1OC
IC50 [2]: 8070 nM | Activity [3]: 1.05 equiv
